Compound activity: PubChem BioAssay, SRMLSC
Fibroblast inh – antiproliferative effect on LL 47 fibroblasts – human, LL 47 cells, CellTiter-Glo luminescence, primary screen | LL 47 human lung fibroblast viability, ATP luminescence; hits give low values | viability, % at 10 µM | 1.1% of 85,000 active | AID 719, 2007;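 active means viability at or below 50% in the single dose screen; inactive means viability above 50%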;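 further: compound exposure lasted 72 h before the ATP readout; 100% = median luminescence of untreated cell-only wells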
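Material: human LL 47 lung fibroblast cells; quantity: 1,150 cells/well; medium: IMEM plus 15% FBS; doses: 0.1% DMSO in all compound wells; timing: overnight attachment after seeding, then 72 h compound exposure at 37 °C; detection: CellTiter-Glo luminescence; measure: % viability of median cell-only signal; controls: cell-only wells, no compound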
H69AR inhibit – proliferation blockers of H69AR lung cancer cells, primary screen, cell-based, human, 86K library; H69AR lung tumor viability, ATP luminescence, 72 h; hits give low values; viability, % at 10 µM; 6% of 85,000 active; AID 598, 2007;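 active means viability at or below 40%; inactive means viability above 40%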;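 further: multidrug resistant small cell line overexpressing MRP-1 efflux transporter; 100% = mean luminescence of untreated control wells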
bCat KO growth – primary screen for growth suppressors in beta-catenin knockout HCT116 cells (colon tumor, human). 1.5% of 140,000 active. HCT116 beta-catenin knockout viability, CellTiter-Glo, 60 h; hits give low values. viability, % at 10 µM;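 active means viability at or under a set limit, the compound median less 4 SD, cut at about 6% in these data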;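 further: 0% = Hyamine 1622 control at 20 µM and 100% = untreated cell control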
PTEN del growth – growth suppression of PTEN-null HCT116, primary screen, cell-based, CellTiter-Glo | HCT116 PTEN-null viability, 60 h; hits give low values | viability, % at 10 µM | 1.2% of 140,000 active | AID 827, 2007;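 active means viability at or below a set limit, 4 SD under the median of all tested compounds, cut at about 3.7% in these data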;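 further: PTEN knockout HCT116 line with beta catenin targeted HCT116 as companion control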
HUVEC inhibit – inhibitors of HUVEC proliferation, primary screen, cell-based, 384-well; CellTiter-Glo luminescence, 72 h; hits give low values; viability, % at 10 µM (by protocol); 1.1% of 86,000 active; AID 648, 2007;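 active means viability at or below 30%; inactive means viability above 30%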;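 further: 100% = median luminescence of DMSO-only cell control wells on each plate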
Active calls of the source: *; . = no result given. This excerpt belongs to a sample that is enriched for hits.

SMILES	Fibroblast inh	H69AR inhibit	bCat KO growth	PTEN del growth	HUVEC inhibit
Cc1cc(C)n(-c2nnc3n2N=C(c2c[nH]c4ccccc24)CS3)n1	55	17*	17	18	58
CC1(C)Cc2c(C#N)c(SCc3ccccc3)nc(N3CCOCC3)c2CO1	77	44	87	73	80
O=C(Cn1c(=O)oc2cc(S(=O)(=O)N3CCCC3)ccc21)Nc1cccc(C(F)(F)F)c1	99	38*	84	76	92
COC(=O)/C=C/S(=O)(=O)c1ccc(NC(C)=O)cc1	.	1.0*	97	86	80
COc1ccccc1CN=Cc1[nH]c2ccc(Br)c(Cl)c2c1O	95	25*	20	58	71
Cc1cc(C)c(COc2ccc(/C=N/n3c(C)n[nH]c3=S)cc2)c(C)c1	.	.	66	85	.
CCC(CO)[n+]1c(C)cc(/C=C2\Sc3ccccc3N2Cc2ccccc2)cc1C (stereo not drawn)	.	.	1.4*	1.6*	.
CSc1ccc(NC(=O)N2CC=C(n3c(=O)[nH]c4ccccc43)CC2)cc1	.	.	38	29	.
Cc1cc(NC(=O)C2CC(=O)N(c3ccccc3)C2)no1 (stereo not drawn)	.	.	92	103	.
Cc1cnc(NC(=O)c2cc3c(C)nn(-c4ccccc4)c3s2)s1	62	26*	61	40	64
Cc1oc(-c2ccccc2F)nc1CN1CCC(C(=O)NCCC2=CCCCC2)CC1	90	81	10	19	20*
C(=C\c1ccccc1)/CN1CCN(C(c2ccccc2)c2ccccc2)CC1	96	23*	56	63	89
CCC(C)Sc1nnc(CSc2nc3nc(C)cc(C)n3n2)o1 (stereo not drawn)	.	.	85	94	.
COc1cc(C(=O)Oc2ccccc2/C=N/NC(=O)c2ccc(Cl)cc2Cl)cc(OC)c1OC	.	.	2.7*	2.4*	.
Cc1cccc(OCC(O)Cn2c(=N)n(CCN3CCCCC3)c3ccccc32)c1 (stereo not drawn)	69	5.5*	1.9*	1.5*	51
CN1CCN(c2ccccc2NC(=O)c2ccc(-c3ccccc3)cc2)CC1	87	33*	47	28	48
CN(C)C(=O)CSc1cccc2cccnc12	40*	0.6*	4.3*	6	72
Cc1cc2c3c(c1)C(C)(c1ccccc1)CC(C)(C)N3C(=O)C21C(C#N)=C(N)OC2=C1C(=O)CC(C)(C)C2 (stereo not drawn)	79	19*	35	21	69
CCCCn1c(SCc2nc(N)nc(N3CCCCC3)n2)nc2c1c(=O)n(C)c(=O)n2C	.	.	90	94	.
COc1cc2nc(SCC(=O)NC3CC3)n(CCC3=CCCCC3)c(=O)c2cc1OC	76	34*	.	.	25*
Cc1cc(C)nc(NS(=O)(=O)c2ccc(N/C=C/C(=O)c3ccc(Cl)c(Cl)c3)cc2)n1	.	.	87	76	.
CCc1ccc(-n2nc3ccc(NC(=O)c4ccc5c(c4)OCO5)cc3n2)cc1	91	20*	78	75	76
Oc1ccccc1-c1nnc(SCCN2CCOCC2)n1Cc1ccccc1	24*	15*	2.7*	2.4*	88
COCCn1c(C)cc(C(=O)CSc2nc3ccccc3o2)c1C	94	91	71	71	25*
CCOc1ccc(Cl)cc1S(=O)(=O)N1CCN(c2ccc(C)c(C)c2)CC1	91	39*	67	70	93
SMILES	Fibroblast inh	H69AR inhibit	bCat KO growth	PTEN del growth	HUVEC inhibit
COc1ccc(CC(=O)Nc2ccc(-c3cn4ccc(C)cc4n3)cc2)cc1	.	.	87	88	.
CCOC(=O)c1c(C)[nH]c(C(=O)COC(=O)[C@H](C)NC(=O)c2ccccc2Cl)c1C	.	.	91	100	.
NC(=O)c1cc(-c2ccccc2)nc(N2CCOCC2)n1	71	64	69	67	57
O=C(CCNS(=O)(=O)c1c(Cl)cccc1Cl)OCC(=O)c1ccccc1	.	.	105	102	.
COc1cc(/C=C/C(=O)NC(C)CCc2ccccc2)cc(OC)c1OC (stereo not drawn)	.	.	85	87	.
O=C(NNC(=S)NC(=O)c1ccccc1[N+](=O)[O-])c1ccccc1	92	25*	58	68	73
C=CCn1c(SCc2c(C)noc2C)nc2sc(C)c(C)c2c1=O	68	20*	26	26	52
N#CC1=C(N)Oc2cc(N)ccc2C1C1CCCCC1 (stereo not drawn)	58	24*	29	25	58
Cc1ccc2[nH]c(=O)c(CN(Cc3ccco3)C(=O)c3cccs3)cc2c1	95	83	91	91	92
Cc1csc2cc(-c3cccc([N+](=O)[O-])c3)c(-c3cccc([N+](=O)[O-])c3)c[n+]12	.	.	90	99	.
COC(=O)Cc1ccc(NC(=S)N2CCN(c3ccc(F)cc3)CC2)cc1	.	.	91	85	.
COCCNC(=O)/C(C#N)=C1\N=C(N)c2ccccc21	.	.	99	96	.
Cc1cc(C)n(-c2nc3ccccc3c(=O)n2OCC(=O)OCc2ccccc2)n1	27*	9.8*	4.7*	2.8*	60
Cc1ccc(C2(c3ccc(C)cc3)CC2C(=O)Nc2ccc([N+](=O)[O-])cc2O)cc1 (stereo not drawn)	.	.	2.3*	3.3*	.
O=C(CCCCCn1c(SCc2ccncc2)nc2ccccc2c1=O)NCc1ccco1	94	82	87	89	81
CN(C)CCCNC(=O)/C(=C\c1ccc(-c2ccc(Br)cc2)o1)NC(=O)c1ccccc1	.	.	1.8*	1.8*	.
Cc1ccccc1NC(=O)CSc1nc(N)c(C#N)c(-c2cccs2)c1C#N	55	27*	79	88	59
COC(=O)c1c(NC(=O)CN2C(=O)C(=O)N(CC(C)C)C2=O)sc2c1CCCCC2	.	.	94	95	.
COc1ccccc1-n1c(SCc2cc(=O)oc3cc(O)ccc23)nc2ccccc2c1=O	.	.	85	85	.
COc1ccc(OC)c(-c2cc(C3CCN(c4cc(Cl)nc(N)n4)CC3)[nH]n2)c1	.	.	1.7*	2.5*	.
O=C(Cn1cnc2nc3n(c2c1=O)CCC3)NCc1ccccc1	.	.	101	99	.
CCN(CC)S(=O)(=O)c1cc(C(=O)Nc2cc(Cl)ccc2N2CCN(C)CC2)ccc1Cl	.	.	0.6*	0.5*	.
CCOc1ccc(NC(=O)CSc2nc(-c3cccs3)cc(C(F)(F)F)n2)c([N+](=O)[O-])c1	.	.	29	44	.
Cc1cc(C)cc(-n2cc[nH]c2=S)c1	.	.	105	96	.
COC(=O)c1cc(=O)n(Cc2ccc3c(c2)OCO3)c(=Nc2ccc(F)c(Cl)c2)s1	69	33*	2.0*	4	63
NC(=O)SCC(=O)Nc1ccc(Cl)cc1	.	.	95	97	.
CCCSc1nc(SCC(=O)NCc2ccccc2)c2c3c(sc2n1)COC(C)(C)C3	64	51	55	49	52
COc1ccc(C(=O)c2ccccc2)c2c(O)ccc(C(=O)c3ccccc3)c12	92	91	18	17	34
